Results on one compound are retold here after ChEMBL document CHEMBL4043093, “2-Oxo-3, 4-dihydropyrimido[4, 5-d]pyrimidinyl derivatives as new irreversible pan fibroblast growth factor receptor (FGFR) inhibitors” (Eur J Med Chem, 2017).

Experiment [1] has as its target Myosin light chain kinase, smooth muscle (Homo sapiens) (UniProt Q15746). As to the kind of experiment: Inhibition of wild-type human full length MYLK (M854 to E1845 residues) expressed in HEK293 cells assessed as residual activity at 1000 nM after 30 mins by Kinomescan method relative to control. The class given is cell-based. The essentials: (§1)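 Single-concentration screen at 1 µM across a 456-kinase KINOMEscan panel. The read-out is Percent Control for each kinase.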

Experiment [2] addresses Serine/threonine-protein kinase Sgk2 (Homo sapiens) (UniProt Q9HBY8). Kind of experiment: Inhibition of wild-type human partial length SGK2 (L54 to C427 residues) expressed in HEK293 cells assessed as residual activity at 1000 nM after 30 mins by Kinomescan method relative to control. The class given is cell-based.
Experiment [3] has as its target Serine/threonine-protein kinase ULK3 (Homo sapiens) (UniProt Q6PHR2). As to the kind of experiment: Inhibition of wild-type human partial length ULK3 (M1 to Q290 residues) expressed in HEK293 cells assessed as residual activity at 1000 nM after 30 mins by Kinomescan method relative to control. The class given is cell-based.
In experiment [4] the target is TRAF2 and NCK-interacting protein kinase (Homo sapiens) (UniProt Q9UKE5). Kind of experiment: Inhibition of wild-type human partial length TNIK (D4 to K311 residues) expressed in Escherichia coli BL21 assessed as residual activity at 1000 nM after 30 mins by Kinomescan method relative to control.
Experiment [5] concerns the target Tyrosine-protein kinase Fer (Homo sapiens) (UniProt P16591). As to the kind of experiment: Inhibition of wild-type human partial length FER (S542 to T822 residues) expressed in Escherichia coli BL21 assessed as residual activity at 1000 nM after 30 mins by Kinomescan method relative to control.
Experiment [6] in a line: Antiproliferative activity against human FGFR2-amplified SUM52 cells after 5 days by SRB assay. The conditions noted are these: SUM52, 120 h. On the technique in general: In SRB staining, fixed cells bind dye roughly in proportion to their protein.
Experiment [7] addresses Dual serine/threonine and tyrosine protein kinase (Homo sapiens) (UniProt Q6XUX3). Kind of experiment: Inhibition of wild-type human full length RIPK5 (M1 to T929 residues) expressed in HEK293 cells assessed as residual activity at 1000 nM after 30 mins by Kinomescan method relative to control. Format: cell-based.
Experiment [8] has as its target Serine/threonine-protein kinase Nek4 (Homo sapiens) (UniProt P51957). As to the kind of experiment: Inhibition of wild-type human full length NEK4 (M1 to F841 residues) expressed in HEK293 cells assessed as residual activity at 1000 nM after 30 mins by Kinomescan method relative to control. The class given is cell-based. The essentials: as §1
Experiment [9] deals with Bone morphogenetic protein receptor type-1B (Homo sapiens) (UniProt O00238). Kind of experiment: Inhibition of wild-type human partial length BMPR1B (D178 to L502 residues) expressed in HEK293 cells assessed as residual activity at 1000 nM after 30 mins by Kinomescan method relative to control. Format: cell-based.
The target in experiment [10] is Serine/threonine-protein kinase 17B (Homo sapiens) (UniProt O94768). As to the kind of experiment: Inhibition of wild-type human full length DRAK2 (M1 to C372 residues) expressed in Escherichia coli BL21 assessed as residual activity at 1000 nM after 30 mins by Kinomescan method relative to control. The essentials:
as §1

In experiment [11] the target is Phosphatidylinositol 4-kinase beta (Homo sapiens) (UniProt Q9UBF8). As to the kind of experiment: Inhibition of wild-type human full length PIK4CB (M1 to M828 residues) expressed in HEK293 cells assessed as residual activity at 1000 nM after 30 mins by Kinomescan method relative to control. The class given is cell-based. The gist of the method: as §1
The target in experiment [12] is Serine/threonine-protein kinase ULK2 (Homo sapiens) (UniProt Q8IYT8). As to the kind of experiment: Inhibition of wild-type human partial length ULK2 (M1 to S301 residues) expressed in HEK293 cells assessed as residual activity at 1000 nM after 30 mins by Kinomescan method relative to control. The class given is cell-based.
Experiment [13] addresses Aurora kinase B (Homo sapiens) (UniProt Q96GD4). As to the kind of experiment: Inhibition of wild-type human partial length AURKB (D25 to A303 residues) expressed in HEK293 cells assessed as residual activity at 1000 nM after 30 mins by Kinomescan method relative to control. Format: cell-based.
The target in experiment [14] is Serine/threonine-protein kinase 25 (Homo sapiens) (UniProt O00506). Kind of experiment: Inhibition of wild-type human partial length YSK1 (V14 to H295 residues) expressed in Escherichia coli BL21 assessed as residual activity at 1000 nM after 30 mins by Kinomescan method relative to control.
Experiment [15] addresses Dual specificity mitogen-activated protein kinase kinase 2 (Homo sapiens) (UniProt P36507). Kind of experiment: Inhibition of wild-type human full length MEK2 (M1 to V400 residues) expressed in HEK293 cells assessed as residual activity at 1000 nM after 30 mins by Kinomescan method relative to control. Format: cell-based. The gist of the method: as §1
The target in experiment [16] is Ribosomal protein S6 kinase alpha-6 (Homo sapiens) (UniProt Q9UK32). Kind of experiment: Inhibition of wild-type human partial length N-terminal RSK4 kinase domain 1 (M1 to E397 residues) expressed in HEK293 cells assessed as residual activity at 1000 nM after 30 mins by Kinomescan method relative to control. Format: cell-based.
The target of experiment [17] is Tyrosine-protein kinase TXK (Homo sapiens) (UniProt P42681). As to the kind of experiment: Inhibition of wild-type human partial length TXK (L238 to W527 residues) expressed in Escherichia coli BL21 assessed as residual activity at 1000 nM after 30 mins by Kinomescan method relative to control.
In experiment [18] the target is Wee1-like protein kinase (Homo sapiens) (UniProt P30291). Kind of experiment: Inhibition of wild-type human partial length WEE1 (M291 to K575 residues) expressed in Escherichia coli BL21 assessed as residual activity at 1000 nM after 30 mins by Kinomescan method relative to control.
Experiment [19] concerns the target SNF-related serine/threonine-protein kinase (Homo sapiens) (UniProt Q9NRH2). Kind of experiment: Inhibition of wild-type human partial length SNRK (M1 to E339 residues) expressed in HEK293 cells assessed as residual activity at 1000 nM after 30 mins by Kinomescan method relative to control. Format: cell-based.
Experiment [20] has as its target Serine/threonine-protein kinase SIK3 (Homo sapiens) (UniProt Q9Y2K2). As to the kind of experiment: Inhibition of wild-type human partial length QSK (A90 to L395 residues) expressed in HEK293 cells assessed as residual activity at 1000 nM after 30 mins by Kinomescan method relative to control. The class given is cell-based.
The target in experiment [21] is Serine/threonine-protein kinase mTOR (Homo sapiens) (UniProt P42345). As to the kind of experiment: Inhibition of wild-type human partial length MTOR (L1382 to W2549 residues) expressed in HEK293 cells assessed as residual activity at 1000 nM after 30 mins by Kinomescan method relative to control. The class given is cell-based.
The subject of experiment [22] is Phosphatidylinositol 4,5-bisphosphate 3-kinase catalytic subunit alpha isoform (Homo sapiens), P42336 [H1047L]. Kind of experiment: Inhibition of human partial length PIK3CA H1047L mutant (R108 to N1068 residues) expressed in HEK293 cells assessed as residual activity at 1000 nM after 30 mins by Kinomescan method relative to control. The class given is cell-based. The gist of the method: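 KINOMEscan binding panel of 456 kinases, with the test compound at a single concentration of 1 µM. Read-out is Percent Control.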

In experiment [23] the test system is ALK tyrosine kinase receptor (Homo sapiens), Q9UM73 [L1196M]. As to the kind of experiment: Inhibition of wild-type human partial length ALK L1196M mutant (I1088 to E1409 residues) expressed in HEK293 cells assessed as residual activity at 1000 nM after 30 mins by Kinomescan method relative to control. The class given is cell-based.

Sequence of Bone morphogenetic protein receptor type-1B (Homo sapiens) (O00238 whole entry, the tested form may be a part): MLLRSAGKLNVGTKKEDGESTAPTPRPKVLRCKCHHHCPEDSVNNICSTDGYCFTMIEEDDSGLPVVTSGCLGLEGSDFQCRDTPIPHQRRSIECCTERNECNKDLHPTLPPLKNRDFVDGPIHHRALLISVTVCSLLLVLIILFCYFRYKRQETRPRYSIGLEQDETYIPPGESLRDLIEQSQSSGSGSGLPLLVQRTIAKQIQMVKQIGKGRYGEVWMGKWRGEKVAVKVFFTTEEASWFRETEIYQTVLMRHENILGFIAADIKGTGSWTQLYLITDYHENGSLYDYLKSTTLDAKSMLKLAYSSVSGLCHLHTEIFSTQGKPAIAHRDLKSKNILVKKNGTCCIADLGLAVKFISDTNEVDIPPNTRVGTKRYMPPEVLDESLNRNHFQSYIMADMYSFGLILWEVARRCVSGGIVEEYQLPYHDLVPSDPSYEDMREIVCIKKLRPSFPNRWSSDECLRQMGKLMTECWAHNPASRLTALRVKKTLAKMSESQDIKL
Sequence of Tyrosine-protein kinase TXK (Homo sapiens) (P42681 whole entry, the tested form may be a part): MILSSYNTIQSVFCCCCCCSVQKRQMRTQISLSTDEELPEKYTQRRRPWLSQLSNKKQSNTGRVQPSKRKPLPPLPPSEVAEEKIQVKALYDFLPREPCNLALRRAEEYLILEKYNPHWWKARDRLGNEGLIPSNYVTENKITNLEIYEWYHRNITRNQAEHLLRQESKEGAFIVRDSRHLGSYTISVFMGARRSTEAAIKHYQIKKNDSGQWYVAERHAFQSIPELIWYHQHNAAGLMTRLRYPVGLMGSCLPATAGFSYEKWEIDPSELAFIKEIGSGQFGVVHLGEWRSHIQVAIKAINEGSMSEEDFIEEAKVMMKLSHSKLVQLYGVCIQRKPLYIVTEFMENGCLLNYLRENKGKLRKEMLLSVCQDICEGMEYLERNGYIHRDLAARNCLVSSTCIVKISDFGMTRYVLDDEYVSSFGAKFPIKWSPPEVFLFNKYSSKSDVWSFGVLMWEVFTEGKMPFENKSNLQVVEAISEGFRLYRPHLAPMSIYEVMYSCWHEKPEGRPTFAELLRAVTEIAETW
Sequence of Serine/threonine-protein kinase SIK3 (Homo sapiens) (Q9Y2K2 whole entry, looked up, the tested form may be a part): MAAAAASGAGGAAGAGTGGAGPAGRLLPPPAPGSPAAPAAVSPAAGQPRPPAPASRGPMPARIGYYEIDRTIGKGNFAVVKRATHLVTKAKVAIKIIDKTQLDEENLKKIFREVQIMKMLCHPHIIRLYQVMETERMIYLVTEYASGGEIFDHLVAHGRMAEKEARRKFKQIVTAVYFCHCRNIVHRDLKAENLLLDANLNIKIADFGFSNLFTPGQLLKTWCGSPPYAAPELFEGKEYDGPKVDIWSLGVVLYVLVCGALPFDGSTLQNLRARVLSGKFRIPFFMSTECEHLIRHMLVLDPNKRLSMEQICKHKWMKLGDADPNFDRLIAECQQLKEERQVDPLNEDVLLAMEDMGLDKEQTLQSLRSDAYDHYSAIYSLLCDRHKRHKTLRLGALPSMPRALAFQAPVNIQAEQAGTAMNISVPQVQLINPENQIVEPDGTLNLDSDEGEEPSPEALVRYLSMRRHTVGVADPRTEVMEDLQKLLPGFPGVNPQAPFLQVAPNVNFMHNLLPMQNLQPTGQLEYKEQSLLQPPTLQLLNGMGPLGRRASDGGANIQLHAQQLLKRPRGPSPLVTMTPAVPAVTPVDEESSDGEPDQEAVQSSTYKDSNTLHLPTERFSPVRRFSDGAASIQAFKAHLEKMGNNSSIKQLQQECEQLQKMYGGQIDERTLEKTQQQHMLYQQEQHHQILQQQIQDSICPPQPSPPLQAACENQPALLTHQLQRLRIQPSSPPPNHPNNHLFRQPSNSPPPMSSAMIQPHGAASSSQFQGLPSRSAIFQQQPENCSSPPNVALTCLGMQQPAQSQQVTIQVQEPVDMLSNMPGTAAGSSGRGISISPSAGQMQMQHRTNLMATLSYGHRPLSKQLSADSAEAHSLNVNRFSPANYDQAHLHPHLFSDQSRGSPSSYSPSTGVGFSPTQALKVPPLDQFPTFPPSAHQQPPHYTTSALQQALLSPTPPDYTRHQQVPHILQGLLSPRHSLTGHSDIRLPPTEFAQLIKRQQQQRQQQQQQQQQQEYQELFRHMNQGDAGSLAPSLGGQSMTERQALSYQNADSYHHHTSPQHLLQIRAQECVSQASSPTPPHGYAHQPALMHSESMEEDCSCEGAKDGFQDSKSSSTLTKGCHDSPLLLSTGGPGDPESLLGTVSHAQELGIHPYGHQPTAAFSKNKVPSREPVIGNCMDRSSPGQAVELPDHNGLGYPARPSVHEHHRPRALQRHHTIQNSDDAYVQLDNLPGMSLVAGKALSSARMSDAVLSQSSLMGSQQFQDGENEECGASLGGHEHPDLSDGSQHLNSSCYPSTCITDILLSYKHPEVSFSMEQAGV
Sequence of Dual serine/threonine and tyrosine protein kinase (Homo sapiens) (Q6XUX3 whole entry, the tested form may be a part): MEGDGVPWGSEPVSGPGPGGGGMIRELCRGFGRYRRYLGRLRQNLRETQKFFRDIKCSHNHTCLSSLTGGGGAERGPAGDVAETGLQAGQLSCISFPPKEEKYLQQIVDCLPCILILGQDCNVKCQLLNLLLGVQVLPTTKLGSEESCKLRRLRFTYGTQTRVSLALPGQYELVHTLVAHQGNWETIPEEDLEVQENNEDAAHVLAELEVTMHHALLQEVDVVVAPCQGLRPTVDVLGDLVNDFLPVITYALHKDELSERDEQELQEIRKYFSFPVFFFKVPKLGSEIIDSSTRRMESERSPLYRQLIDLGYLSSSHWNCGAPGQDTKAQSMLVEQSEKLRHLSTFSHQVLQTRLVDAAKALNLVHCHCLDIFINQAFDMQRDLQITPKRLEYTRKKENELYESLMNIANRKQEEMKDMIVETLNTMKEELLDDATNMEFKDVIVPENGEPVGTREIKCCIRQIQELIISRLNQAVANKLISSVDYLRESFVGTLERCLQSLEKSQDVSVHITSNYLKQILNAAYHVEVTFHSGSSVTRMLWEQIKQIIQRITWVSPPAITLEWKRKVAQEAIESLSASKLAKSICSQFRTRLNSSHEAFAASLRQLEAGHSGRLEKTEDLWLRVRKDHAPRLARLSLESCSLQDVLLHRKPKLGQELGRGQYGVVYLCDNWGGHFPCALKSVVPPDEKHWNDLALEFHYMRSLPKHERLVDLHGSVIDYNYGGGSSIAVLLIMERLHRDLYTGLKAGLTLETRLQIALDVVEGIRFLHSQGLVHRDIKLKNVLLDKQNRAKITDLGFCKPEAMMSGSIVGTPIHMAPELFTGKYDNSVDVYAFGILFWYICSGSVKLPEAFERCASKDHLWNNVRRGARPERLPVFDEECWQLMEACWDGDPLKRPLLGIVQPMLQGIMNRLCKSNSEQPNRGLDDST
Sequence of Serine/threonine-protein kinase Sgk2 (Homo sapiens) (Q9HBY8 whole entry, the tested form may be a part): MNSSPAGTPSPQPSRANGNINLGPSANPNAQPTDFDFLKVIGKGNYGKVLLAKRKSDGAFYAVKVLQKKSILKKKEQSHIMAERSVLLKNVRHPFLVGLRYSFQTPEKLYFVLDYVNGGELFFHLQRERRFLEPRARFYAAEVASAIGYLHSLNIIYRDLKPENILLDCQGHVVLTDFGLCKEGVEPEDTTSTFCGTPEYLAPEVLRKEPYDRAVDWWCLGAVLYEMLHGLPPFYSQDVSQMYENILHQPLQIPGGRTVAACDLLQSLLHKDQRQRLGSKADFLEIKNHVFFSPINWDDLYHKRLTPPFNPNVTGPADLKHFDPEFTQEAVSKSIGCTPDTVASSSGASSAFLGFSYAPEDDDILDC
Sequence of Serine/threonine-protein kinase 25 (Homo sapiens) (O00506 whole entry, looked up, the tested form may be a part): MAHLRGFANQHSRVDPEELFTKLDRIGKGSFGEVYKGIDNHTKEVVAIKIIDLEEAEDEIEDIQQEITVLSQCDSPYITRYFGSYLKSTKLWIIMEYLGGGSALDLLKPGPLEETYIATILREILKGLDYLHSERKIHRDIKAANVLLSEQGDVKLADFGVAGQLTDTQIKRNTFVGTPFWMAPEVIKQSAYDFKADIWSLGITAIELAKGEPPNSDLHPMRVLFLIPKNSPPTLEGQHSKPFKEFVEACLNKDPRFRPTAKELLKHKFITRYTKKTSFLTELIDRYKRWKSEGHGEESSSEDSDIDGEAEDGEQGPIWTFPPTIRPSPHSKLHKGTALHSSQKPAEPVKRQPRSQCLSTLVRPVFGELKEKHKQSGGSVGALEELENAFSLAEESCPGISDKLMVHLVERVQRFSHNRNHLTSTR
Sequence of Tyrosine-protein kinase Fer (Homo sapiens) (P16591 whole entry, looked up, the tested form may be a part): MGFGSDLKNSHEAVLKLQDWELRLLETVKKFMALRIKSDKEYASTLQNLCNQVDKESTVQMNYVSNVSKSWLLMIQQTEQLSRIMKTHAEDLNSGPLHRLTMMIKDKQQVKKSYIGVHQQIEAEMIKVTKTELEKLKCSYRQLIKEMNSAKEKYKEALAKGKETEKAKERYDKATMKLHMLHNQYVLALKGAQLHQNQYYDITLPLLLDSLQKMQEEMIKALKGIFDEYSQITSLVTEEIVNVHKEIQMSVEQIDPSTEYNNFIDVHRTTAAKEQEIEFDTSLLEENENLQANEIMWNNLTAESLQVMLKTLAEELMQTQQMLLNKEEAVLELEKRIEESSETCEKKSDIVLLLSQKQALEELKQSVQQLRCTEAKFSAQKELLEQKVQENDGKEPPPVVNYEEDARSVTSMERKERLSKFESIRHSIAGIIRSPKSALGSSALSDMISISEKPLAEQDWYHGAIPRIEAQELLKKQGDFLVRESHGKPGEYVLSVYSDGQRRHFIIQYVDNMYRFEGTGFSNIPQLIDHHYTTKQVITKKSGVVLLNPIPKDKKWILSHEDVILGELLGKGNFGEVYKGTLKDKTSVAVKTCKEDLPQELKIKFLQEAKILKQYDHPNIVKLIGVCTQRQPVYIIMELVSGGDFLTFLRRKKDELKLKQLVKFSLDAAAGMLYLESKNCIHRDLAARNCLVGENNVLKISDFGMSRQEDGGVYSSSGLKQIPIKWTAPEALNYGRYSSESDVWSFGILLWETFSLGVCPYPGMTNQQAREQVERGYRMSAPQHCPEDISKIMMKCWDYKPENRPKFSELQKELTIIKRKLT

Take `COc1cc(OC)c(Cl)c(N2Cc3cnc(Nc4ccc(F)cc4)nc3N(C3CCN(C(=O)/C=C/CN(C)C)CC3)C2=O)c1Cl`: the Activity in [1] is 100%; in experiment [2] it was 100%; in [3], 99%; in experiment [4], 94%; in experiment [5], 67%; in experiment [7] it was 100%. Besides, the Activity was found to be 100% in [8]; 97% in [9]; 99% in experiment [10]; 96% in experiment [11]; 100% in [12]; 95% in experiment [13]. Also, the Activity worked out at 97% in experiment [14]; 89% in experiment [15]; 100% in experiment [16]; 99% in [17]; 100% in [18]; 100% in experiment [19]. Also, the Activity was 100% in experiment [20], 93% in [21], 100% in [22] and 92% in [23]. In addition, in experiment [6], the IC50 (usually the point on the concentration scale where inhibition reaches its midpoint) turned out to be 0.77 nM.
